Activity calls are given as the source filed them. The calls are words filed in the database; no cut-off is given here.
Experiments:
[1] = tested on: Canis familiaris; experiment: Dose to produce a 50% increase of CF n dog after administering ca. 1.875 mg/kg drug intra venously; format: functional; conditions: Canis lupus familiaris
In short: (§1)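 Adult mongrel dogs anesthetized with sodium pentobarbital (45 mg/kg ip) and artificially respired. MAP measured via cannulated femoral artery; HR from cardiotachometer; LV +dP/dtmax via Millar catheter; CF by Walton Brodie strain gauge on right ventricle (baseline tension 100 g). Compound in 10% DMF/saline or HCl salt, infused iv into femoral vein over 5 min per step. Each step given at peak of the prior one; three to four increasing doses. Response expressed as % change from predrug control; n = 1–5 dogs.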

[2] = tested on: Canis familiaris; experiment: Mean arterial blood pressure determined in dog after administering ca. 1.875 mg/kg drug intra venously; format: functional, Canis lupus familiaris; in short: as §1
[3] = In vitro changes in contractile force (CF) quantitated by determining the maximal increase in isometric tension by using ferret papillary muscle; format: functional, Mustela putorius furo, Muscle tissue
In short: (§2)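 Isolated ferret papillary muscle in Tyrode's solution with timolol (1×10^-7 M), equilibrated 2 h. Compound diluted from 1×10^-2 M DMSO stock and added at serially increasing concentrations, up to 10 μM. Isometric tension read 15 min after each addition. Result is maximal increase as % of control tension, from mean of n ≥ 3.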

[4] = tested on: Canis familiaris; experiment: Cardiac force was determined in dog after administering ca. 1.875 mg/kg drug intra venously; format: functional, Canis lupus familiaris; in short: as §1
[5] = tested on: Canis familiaris; experiment: Heart rate determined in dog after administering ca. 1.875 mg/kg drug intra venously; format: functional, Canis lupus familiaris; in short: as §1
[6] = Relative changes in CF was determined by calculating the effective concentration that produced a 50% of maximum increase in tension; format: functional, Mustela putorius furo
In short: (§3)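 Ferret papillary muscle in Tyrode's solution with timolol (1×10^-7 M); compound given at cumulative serially increasing concentrations, each read at 15 min. EC50 is the concentration giving 50% of that compound's own maximal tension increase. Estimated graphically from mean data, n ≥ 3.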

[7] = organism: Canis familiaris; experiment: dP/dt max was determined in dog; format: functional, Canis lupus familiaris; set-up: unit not given beside the values; in short: as §1
[8] = tested on: Canis familiaris; experiment: Cardiac force in dog after administering ca. 1.875 mg/Kg drug intravenously.; format: functional, Canis lupus familiaris; set-up: unit not given beside the values; in short: as §1
[9] = tested on: Canis familiaris; experiment: Effective dose required to produce 50% increase of cardiac force in dog after administering ca. 1.875 mg/Kg drug intravenously; format: functional; conditions: Canis lupus familiaris, iv; in short: as §1
[10] = tested on: Canis familiaris; experiment: Mean arterial blood pressure in dog after administering ca. 1.875 mg/Kg drug intravenously.; format: functional, Canis lupus familiaris; set-up: unit not given beside the values; in short: as §1
[11] = tested on: Canis familiaris; experiment: Heart rate in dog after administering ca. 1.875 mg/Kg drug intravenously; format: functional, Canis lupus familiaris; in short: as §1
[12] = Relative change in CF was determined by calculating the effective concentration that produced a 50% of maximum increase in tension; format: functional, Mustela putorius furo; in short: as §3
[13] = organism: Mustela putorius furo; experiment: In vitro changes in contractile force (CF) quantitated by determining the maximal increase in isometric tension by using ferret papillary muscle.; format: functional, tissue-based; conditions: Muscle tissue; in short: as §2
[14] = Relative change in CF was determined by calculating the effective concentration that produced a 50% of maximum increase in tension.; format: functional, Mustela putorius furo; in short: as §3

SMILES | ED50 [1] | MPA [2] | Max [3] | Cardiac force [4] | Heart rate [5] | EC50 [6] | dP/dt max [7] | Cardiac force [8] | ED50 [9] | MAP [10] | Heart rate [11] | EC50 [12] | Max [13] | EC50 [14]
CC(=O)Oc1ccccc1C(=O)OC(CSc1[nH]cnc2ncnc1-2)CN1CCN(C(c2ccc(F)cc2)c2ccc(F)cc2)CC1 (stereo not given) | 1.6 mg/kg | 0 | 34% | 56 | 1 | 2500 nM | 34 | – | – | – | – | – | – | –
OC(CSc1[nH]cnc2ncnc1-2)CN1CCN(C(c2cccc(C(F)(F)F)c2)c2cccc(C(F)(F)F)c2)CC1 (stereo not given) | – | – | 106% | – | – | – | 46 | 68 | 1.1 mg/kg | 8 | -6 | 3400 nM | – | –
OC(CSc1[nH]cnc2ncnc1-2)CN1CCN(C(c2ccc(Cl)cc2)c2ccc(Cl)cc2)CC1 (stereo not given) | – | – | – | – | – | – | 99 | 151 | 0.33 mg/kg | 9 | -4 | – | – | –
CC(C)(C)C(=O)OC(CSc1[nH]cnc2ncnc1-2)CN1CCN(C(c2ccc(F)cc2)c2ccc(F)cc2)CC1 (stereo not given) | – | – | 43% | – | – | – | 24 | 12 | – | -5 | 4 | 170 nM | – | –
OC(CNc1[nH]cnc2ncnc1-2)CN1CCN(C(c2ccc(F)cc2)c2ccc(F)cc2)CC1 (stereo not given) | – | – | 86% | – | – | – | 83 | 154 | 0.28 mg/kg | -2 | 2 | 500 nM | – | –
COc1cc(OC)c(C(=O)OC(CSc2[nH]cnc3ncnc2-3)CN2CCN(C(c3ccc(F)cc3)c3ccc(F)cc3)CC2)c(OC)c1 (stereo not given) | – | – | – | – | – | – | 15 | 17 | – | 0 | 3 | – | inactive | Not Active
OC(CSc1[nH]cnc2ncnc1-2)CN1CCN(C(c2ccccc2)(c2ccccc2)c2ccccc2)CC1 (stereo not given) | – | – | – | – | – | – | 23 | 22 | – | -14 | 4 | – | inactive | Not Active
CC(=O)OC(CSc1[nH]cnc2ncnc1-2)CN1CCN(C(c2ccc(F)cc2)c2ccc(F)cc2)CC1 (stereo not given) | – | – | 248% | – | – | – | 62 | 145 | 0.3 mg/kg | -12 | -4 | 700 nM | – | –
OC(CSc1ncnc2[nH]cnc12)CN1CCN(C(c2ccc(F)cc2)c2ccc(F)cc2)CC1 (stereo not given) [CARSATRIN] | – | – | 189% | – | – | – | 150 | 224 | 0.15 mg/kg | -5 | 0 | 300 nM | – | –
OC(COc1ncnc2c1ncn2C1CCCCO1)CN1CCN(C(c2ccccc2)c2ccccc2)CC1 (stereo not given) | – | – | – | – | – | – | 13 | 24 | – | -2 | 0 | – | inactive | Not Active
OC(CSc1[nH]cnc2ncnc1-2)CN1CCN(Cc2ccccc2)CC1 (stereo not given) | – | – | – | – | – | – | 34 | 30 | – | 1 | 0 | – | inactive | Not Active
OC(CSc1[nH]cnc2ncnc1-2)CN1CCN(C(c2ccc(Cl)cc2Cl)c2ccc(Cl)cc2Cl)CC1 (stereo not given) | – | – | 49% | – | – | – | 47 | 69 | 0.9 mg/kg | -10 | 6 | 1600 nM | – | –
CCN(CC(O)CN1CCN(C(c2ccc(F)cc2)c2ccc(F)cc2)CC1)c1[nH]cnc2ncnc1-2 (stereo not given) | – | – | – | – | – | – | 16 | 13 | – | 5 | 2 | – | inactive | Not Active
Fc1ccc(C(c2ccc(F)cc2)N2CCN(CCCSc3[nH]cnc4ncnc3-4)CC2)cc1 | – | – | – | – | – | – | 17 | 38 | 1.3 mg/kg | -6 | 2 | – | inactive | Not Active
CN(CC(O)CN1CCN(C(c2ccc(F)cc2)c2ccc(F)cc2)CC1)c1[nH]cnc2ncnc1-2 (stereo not given) | – | – | – | – | – | – | 66 | 82 | 0.74 mg/kg | 4 | 7 | – | inactive | Not Active
Nc1nc(SCC(O)CN2CCN(C(c3ccc(F)cc3)c3ccc(F)cc3)CC2)c2[nH]cnc2n1 (stereo not given) | – | – | 74% | – | – | – | 38 | 74 | 0.85 mg/kg | -9 | 12 | 1900 nM | – | –
OC(COc1[nH]cnc2ncnc1-2)CN1CCN(C(c2ccccc2)c2ccccc2)CC1 (stereo not given) | – | – | – | – | – | – | 37 | 69 | 0.9 mg/kg | 4 | 2 | – | inactive | Not Active
CC(=O)OC(CNc1[nH]cnc2ncnc1-2)CN1CCN(C(c2ccc(F)cc2)c2ccc(F)cc2)CC1 (stereo not given) | – | – | 45% | – | – | – | 70 | 144 | 0.27 mg/kg | -26 | -12 | 2100 nM | – | –
OC(CSc1[nH]cnc2ncnc1-2)CN1CCN(C(c2ccccc2)c2ccccc2)CC1 (stereo not given) | – | – | 249% | – | – | – | 60 | 86 | 0.63 mg/kg | -12 | -1 | 1100 nM | – | –
N#Cc1cc2c(OCC(O)CN3CCN(C(c4ccccc4)c4ccccc4)CC3)cccc2[nH]1 (stereo not given) | – | – | 131% | – | – | – | 88 | 98 | 0.43 mg/kg | -21 | -12 | 500 nM | – | –
O=S(=O)(O)OC(CSc1[nH]cnc2ncnc1-2)CN1CCN(C(c2ccc(F)cc2)c2ccc(F)cc2)CC1 (stereo not given) | – | – | 57% | – | – | – | 110 | 159 | 0.26 mg/kg | 6 | 6 | 390 nM | – | –
Cn1cnc2c(SCC(O)CN3CCN(C(c4ccc(F)cc4)c4ccc(F)cc4)CC3)ncnc21 (stereo not given) | – | – | 142% | – | – | – | 11 | 50 | 1.9 mg/kg | -6 | -2 | 600 nM | – | –
OC(COc1ncnc2c1ncn2C1CCCCO1)CN1CCN(C(c2ccc(F)cc2)c2ccc(F)cc2)CC1 (stereo not given) | – | – | – | – | – | – | 38 | 34 | – | -5 | 9 | – | inactive | Not Active
Cc1nc(SCC(O)CN2CCN(C(c3ccc(F)cc3)c3ccc(F)cc3)CC2)c2[nH]cnc2n1 (stereo not given) | – | – | – | – | – | – | 17 | 23 | – | 1 | 1 | – | – | –
OC(COc1[nH]cnc2ncnc1-2)CN1CCN(C(c2ccc(F)cc2)c2ccc(F)cc2)CC1 (stereo not given) | – | – | – | – | – | – | 58 | 80 | 0.72 mg/kg | 4 | 12 | – | inactive | Not Active
OC(CSc1[nH]cnc2ncnc1-2)CN1CCN(C(c2ccccc2)c2ccc(Cl)cc2)CC1 (stereo not given) | – | – | 242% | – | – | – | 75 | 100 | 0.49 mg/kg | 2 | -4 | 440 nM | – | –
OC(CSc1[nH]cnc2ncnc1-2)CN1CCN(C(c2ccc(Br)cc2)c2ccc(Br)cc2)CC1 (stereo not given) | – | – | 64% | – | – | – | 108 | 148 | 0.31 mg/kg | 11 | -2 | 470 nM | – | –
COc1ccc(C(c2ccc(OC)cc2)N2CCN(CC(O)CSc3[nH]cnc4ncnc3-4)CC2)cc1 (stereo not given) | – | – | 98% | – | – | – | 18 | 45 | – | -7 | -2 | 500 nM | – | –
OC(CSc1ncnc2c1ncn2-c1ccccc1)CN1CCN(C(c2ccc(F)cc2)c2ccc(F)cc2)CC1 (stereo not given) | – | – | – | – | – | – | 5 | 12 | – | -3 | 4 | – | inactive | Not Active
OC(CSc1[nH]cnc2ncnc1-2)CN1CCN(C(c2ccc(C(F)(F)F)cc2)c2ccc(C(F)(F)F)cc2)CC1 (stereo not given) | – | – | 47% | – | – | – | 47 | 71 | – | 5 | 0 | 1000 nM | – | –

Reference: ChEMBL document CHEMBL1126098, “Synthesis and SAR of 6-substituted purine derivatives as novel selective positive inotropes” (J Med Chem, 1992)
